Assay results from ChEMBL document CHEMBL1148504, “Substituent effects of N-(1,3-diphenyl-1H-pyrazol-5-yl)benzamides on positive allosteric modulation of the metabotropic glutamate-5 receptor in rat cortical astrocytes” (J Med Chem, 2006).
Calls of active or inactive are those of the source. The rule behind the calls is not given here.

What was measured:
[1] = target: T1, Metabotropic glutamate receptor 5 (Rattus norvegicus, UniProt P31424); experiment: Displacement of [3H]methoxyPEPy from rat mGluR5 expressed in HEK293 cells; format: cell-based
T1 sequence (P31424 whole entry): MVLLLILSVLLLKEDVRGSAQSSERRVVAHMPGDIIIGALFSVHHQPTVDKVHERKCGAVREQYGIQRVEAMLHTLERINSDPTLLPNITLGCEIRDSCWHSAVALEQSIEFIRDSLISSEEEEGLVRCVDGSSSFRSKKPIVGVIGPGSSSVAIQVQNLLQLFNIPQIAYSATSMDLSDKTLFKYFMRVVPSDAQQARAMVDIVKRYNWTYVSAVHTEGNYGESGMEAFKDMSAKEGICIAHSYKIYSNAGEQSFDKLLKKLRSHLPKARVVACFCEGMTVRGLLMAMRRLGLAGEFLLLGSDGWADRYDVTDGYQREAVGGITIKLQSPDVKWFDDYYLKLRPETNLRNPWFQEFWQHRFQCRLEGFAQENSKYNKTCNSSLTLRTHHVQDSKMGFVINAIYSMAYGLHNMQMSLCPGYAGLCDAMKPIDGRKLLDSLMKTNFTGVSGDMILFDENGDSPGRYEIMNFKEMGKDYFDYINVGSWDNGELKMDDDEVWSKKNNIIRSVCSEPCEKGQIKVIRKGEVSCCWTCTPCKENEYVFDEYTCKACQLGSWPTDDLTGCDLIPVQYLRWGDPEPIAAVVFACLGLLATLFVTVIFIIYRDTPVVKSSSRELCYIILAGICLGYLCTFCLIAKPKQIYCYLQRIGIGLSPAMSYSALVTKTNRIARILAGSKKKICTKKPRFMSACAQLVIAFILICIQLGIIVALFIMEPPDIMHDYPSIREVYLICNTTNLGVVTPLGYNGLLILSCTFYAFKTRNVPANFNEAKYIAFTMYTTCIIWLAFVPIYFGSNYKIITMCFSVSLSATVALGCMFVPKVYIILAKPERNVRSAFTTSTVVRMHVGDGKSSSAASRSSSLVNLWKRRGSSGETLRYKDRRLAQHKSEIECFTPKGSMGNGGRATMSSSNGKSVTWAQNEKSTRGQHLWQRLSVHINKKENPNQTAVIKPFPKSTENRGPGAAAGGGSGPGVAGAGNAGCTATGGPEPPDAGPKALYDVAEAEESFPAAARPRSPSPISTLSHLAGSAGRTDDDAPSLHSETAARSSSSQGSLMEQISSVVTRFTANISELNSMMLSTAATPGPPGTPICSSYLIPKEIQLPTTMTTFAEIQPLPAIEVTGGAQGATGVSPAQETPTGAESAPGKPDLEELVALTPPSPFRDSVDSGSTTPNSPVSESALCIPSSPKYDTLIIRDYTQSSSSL
Outline: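 Membranes from stable HEK cells expressing rat mGluR5a, resuspended in 50 mM Tris HCl/0.9% saline, pH 7.4. Final: 2 nM [3H]methoxyPEPy, 0.1 mg protein/mL, 0.13% DMSO, triplicate; 60 min at room temperature with shaking. Filtration onto GF/B filters, scintillation counting. Nonspecific binding with 5 µM MPEP. Ki derived from IC50 by nonlinear fit; mean ± SEM of three experiments.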

[2] = target: T1, Metabotropic glutamate receptor 5; experiment: (§1) Activity at mGluR5 assessed as potentiation of glutamate-induced calcium flux in rat astrocytes; format: functional, cell-based
Outline: (§2)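 Cortical astrocytes from 2-4-day-old Sprague Dawley rats, grown 1 week in DMEM/10% FBS/2 mM glutamine/20 mM HEPES at 37 °C, 5% CO2, then plated on poly-D-lysine. Dye-loaded 1 h at 37 °C; HBSS with 20 mM HEPES, 2.5 mM probenecid, pH 7.4.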

[3] = target: Metabotropic glutamate receptor 5 (Rattus norvegicus) (UniProt P31424); experiment: as §1; format: functional, cell-based; outline: as §2
Chain of Metabotropic glutamate receptor 5 (Rattus norvegicus) (P31424 21-1203 limits assumed): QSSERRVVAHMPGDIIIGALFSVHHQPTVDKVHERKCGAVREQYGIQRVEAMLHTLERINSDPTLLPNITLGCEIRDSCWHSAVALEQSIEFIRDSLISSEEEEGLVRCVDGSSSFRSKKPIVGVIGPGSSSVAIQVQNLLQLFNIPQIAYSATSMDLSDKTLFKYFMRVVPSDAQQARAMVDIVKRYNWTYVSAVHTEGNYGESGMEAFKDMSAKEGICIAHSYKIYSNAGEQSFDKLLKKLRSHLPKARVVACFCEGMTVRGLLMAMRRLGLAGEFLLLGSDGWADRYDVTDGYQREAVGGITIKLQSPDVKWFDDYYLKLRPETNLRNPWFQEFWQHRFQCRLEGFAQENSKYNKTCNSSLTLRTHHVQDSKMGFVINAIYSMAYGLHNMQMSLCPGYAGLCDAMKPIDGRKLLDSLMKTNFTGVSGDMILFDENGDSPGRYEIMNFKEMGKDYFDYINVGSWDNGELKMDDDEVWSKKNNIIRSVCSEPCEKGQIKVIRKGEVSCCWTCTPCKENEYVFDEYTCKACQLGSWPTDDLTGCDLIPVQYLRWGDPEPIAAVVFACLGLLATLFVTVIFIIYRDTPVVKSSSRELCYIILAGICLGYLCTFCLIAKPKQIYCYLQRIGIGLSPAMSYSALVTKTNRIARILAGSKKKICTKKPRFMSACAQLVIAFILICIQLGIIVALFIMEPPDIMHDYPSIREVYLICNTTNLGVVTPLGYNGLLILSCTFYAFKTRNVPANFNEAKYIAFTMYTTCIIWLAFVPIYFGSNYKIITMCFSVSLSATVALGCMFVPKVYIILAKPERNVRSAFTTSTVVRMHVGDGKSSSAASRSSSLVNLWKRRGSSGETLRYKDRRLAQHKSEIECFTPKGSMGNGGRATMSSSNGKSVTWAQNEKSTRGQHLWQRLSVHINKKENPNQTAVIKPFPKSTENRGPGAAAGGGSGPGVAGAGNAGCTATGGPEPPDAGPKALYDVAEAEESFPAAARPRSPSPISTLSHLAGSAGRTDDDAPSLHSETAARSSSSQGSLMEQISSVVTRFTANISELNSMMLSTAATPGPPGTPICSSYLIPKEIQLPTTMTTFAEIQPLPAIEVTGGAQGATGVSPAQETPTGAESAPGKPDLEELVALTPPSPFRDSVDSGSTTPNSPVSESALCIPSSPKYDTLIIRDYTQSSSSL

Compound | Ki [1] [nM] | EC50 [2] [nM] | Activity [3] | Activity ([3]; filed as antagonist)
c1ccc(-c2cn(-c3cc(-c4ccccc4)nn3-c3ccccc3)nn2)cc1 | 5880 | 2600 |  | 
N#Cc1cccc(C(=O)Nc2cc(-c3ccccc3)nn2-c2ccccc2Br)c1 | 230 | 50 |  | 
O=C(Nc1cc(-c2ccccc2)nn1-c1ccccc1)c1cc([N+](=O)[O-])cc([N+](=O)[O-])c1 |  | 65 |  | 
N#Cc1ccc(C(=O)/N=c2\cc(-c3ccccc3)n(C(=O)c3ccc(C#N)cc3)n2-c2ccccc2)cc1 | 5230 | 43 |  | 
O=C(CC1CCCC1)Nc1cc(-c2ccccc2)nn1-c1ccccc1 | > 10000 | 350 |  | 
O=C(Nc1cc(-c2ccccc2)nn1-c1ccccc1F)c1ccccc1 | 2700 | 104 |  | 
O=C(Nc1cc(-c2ccccc2)nn1-c1ccccc1)C1CCCCC1 | 10100 | > 10000 |  | 
O=C(Nc1c(-c2ccccc2)cnn1-c1ccccc1)c1ccc([N+](=O)[O-])cc1 | > 10000 | > 10000 |  | 
N#Cc1cccc(C(=O)Nc2c(-c3ccccc3)cnn2-c2ccccc2)c1 | 1200 |  |  | Antagonist
N#Cc1cccc(C(=O)Nc2c(-c3ccccc3)nc3ccccn23)c1 | 1990 |  |  | Antagonist
O=C(Nc1cc(-c2ccccc2)nn1-c1ccccc1)c1ccccc1[N+](=O)[O-] | > 10000 | > 10000 |  | 
O=C(Nc1cc(-c2ccccc2)nn1-c1ccccc1Br)c1cccc([N+](=O)[O-])c1 | 230 | 68 |  | 
O=C(c1ccc(F)cc1)N1CCC[C@H](c2nc(-c3ccc(F)cc3)no2)C1 |  | 170 |  | 
O=C(Nc1cc(-c2ccccc2)nn1-c1ccccn1)c1ccccc1 | > 10000 |  | inactive | 
O=C(Nc1cc(-c2ccccc2)nn1-c1ccccc1F)c1ccc([N+](=O)[O-])cc1 | 160 | 9.6 |  | 
O=C(Nc1c(-c2ccccc2)cnn1-c1ccccc1)c1ccccc1 | 1170 |  |  | Antagonist
O=C(Nc1cc(-c2ccccc2)nn1-c1ccccc1Br)c1ccc([N+](=O)[O-])cc1 | 120 | 61 |  | 
O=C(Nc1cn(-c2ccccc2)nc1-c1ccccc1)c1ccccc1 | > 10000 | > 10000 |  | 
O=C(Nc1cc(-c2ccccc2)nn1-c1ccccc1)C1=CCCCC1 | 4470 | 3300 |  | 
N#Cc1cccc(C(=O)Nc2cn(-c3ccccc3)nc2-c2ccccc2)c1 | > 10000 | > 10000 |  | 
O=C(Nc1cc(-c2ccccc2)nn1-c1ccccc1Cl)c1ccc([N+](=O)[O-])cc1 | 110 | 40 |  | 
O=C(/C=C/c1ccc([N+](=O)[O-])cc1)Nc1cc(-c2ccccc2)nn1-c1ccccc1 | 1810 | 560 |  | 
O=C(Nc1cn(-c2ccccc2)nc1-c1ccccc1)c1ccc([N+](=O)[O-])cc1 | > 10000 | > 10000 |  | 
O=C(Nc1c(-c2ccccc2)nc2ccccn12)c1ccccc1 | 3920 |  |  | Antagonist
O=C(Nc1cc(-c2ccccc2)nn1-c1ccccc1)C1CCCC1 | 11600 | 3410 |  | 
N#Cc1ccc(C(=O)N(C(=O)c2ccc(C#N)cc2)c2cc(-c3ccccc3)nn2-c2ccccc2)cc1 | 3050 | 340 |  | 

The next lines start with the values.

Ki [1] [nM] | EC50 [2] [nM] | Activity [3] | Activity ([3]; filed as antagonist) | Compound
> 10000 | 400 |  |  | O=C(Nc1cc(-c2ccccc2)nn1-c1cccc(Br)c1)c1ccccc1
> 10000 | 3530 |  |  | COc1ccc(C(=O)Nc2cc(-c3ccccc3)nn2-c2ccccc2)cc1OC
1650 | 228 |  |  | O=C(Nc1cc(-c2ccccc2)nn1-c1ccccc1)c1cccc(C(F)(F)F)c1
2220 | 39 |  |  | O=C(Nc1cc(-c2ccccc2)nn1-c1ccccc1)c1cccc([N+](=O)[O-])c1
3200 | 600 |  |  | COc1cccc(-c2cc(NC(=O)c3ccccc3)n(-c3ccccc3)n2)c1
265 | 18 |  |  | O=C(Nc1cc(-c2ccccc2)nn1-c1ccccc1)c1ccc(OC(F)(F)F)cc1
2100 | 570 |  |  | COc1cccc(-n2nc(-c3ccccc3)cc2NC(=O)c2ccccc2)c1
430 | 20 |  |  | Cc1ccc(C(=O)Nc2cc(-c3ccccc3)nn2-c2ccccc2)cc1C
500 | 62 |  |  | O=C(Nc1cc(-c2ccccc2)nn1-c1ccccc1Cl)c1ccccc1
3480 | 280 |  |  | Cc1ccc(C(=O)Nc2cc(-c3ccccc3)nn2-c2ccccc2)cn1
> 10000 |  | inactive |  | NC(=O)c1ccc(C(=O)Nc2cc(-c3ccccc3)nn2-c2ccccc2)cc1
1290 | 102 |  |  | COc1cccc(C(=O)Nc2cc(-c3ccccc3)nn2-c2ccccc2)c1
160 | 13 |  |  | O=C(Nc1cc(-c2ccccc2)nn1-c1ccccc1)c1ccc(Cl)c(Cl)c1
> 10000 | 2040 |  |  | COc1cc(OC)cc(C(=O)Nc2cc(-c3ccccc3)nn2-c2ccccc2)c1
420 | 54 |  |  | COc1ccc(C(=O)Nc2cc(-c3ccccc3)nn2-c2ccccc2)cc1
4180 | 203 |  |  | O=C(Nc1cc(-c2ccccc2)nn1-c1ccccc1)c1ccccc1
> 10000 | 2290 |  |  | O=C(Nc1cc(-c2ccccc2Cl)nn1-c1ccccc1)c1ccccc1
990 | 38 |  |  | O=C(Nc1cc(-c2ccccc2)nn1-c1ccccc1)c1ccc(C(F)(F)F)cc1
> 10000 | 2500 |  |  | O=C(Nc1cc(-c2ccccc2)nn1-c1ccccc1)c1ccncc1
780 | 64 |  |  | Cc1ccc(C(=O)Nc2cc(-c3ccccc3)nn2-c2ccccc2)cc1
> 10000 |  | inactive |  | O=C(O)c1ccc(C(=O)Nc2cc(-c3ccccc3)nn2-c2ccccc2)cc1
250 | 10.7 |  |  | O=C(Nc1cc(-c2ccccc2)nn1-c1ccccc1)c1ccc([N+](=O)[O-])cc1
> 10000 | 117 |  |  | N#Cc1cccc(-n2nc(-c3ccccc3)cc2NC(=O)c2ccccc2)c1
1560 | 75 |  |  | N#Cc1ccc(C(=O)Nc2cc(-c3ccccc3)nn2-c2ccccc2)cc1
2600 | 200 |  |  | O=C(Nc1cc(-c2ccccc2)nn1-c1ccccc1Br)c1ccccc1
